The target of experiment [1] is T1, Adenosine receptor A2b (Homo sapiens, UniProt P29275).
T1 sequence (P29275 whole entry): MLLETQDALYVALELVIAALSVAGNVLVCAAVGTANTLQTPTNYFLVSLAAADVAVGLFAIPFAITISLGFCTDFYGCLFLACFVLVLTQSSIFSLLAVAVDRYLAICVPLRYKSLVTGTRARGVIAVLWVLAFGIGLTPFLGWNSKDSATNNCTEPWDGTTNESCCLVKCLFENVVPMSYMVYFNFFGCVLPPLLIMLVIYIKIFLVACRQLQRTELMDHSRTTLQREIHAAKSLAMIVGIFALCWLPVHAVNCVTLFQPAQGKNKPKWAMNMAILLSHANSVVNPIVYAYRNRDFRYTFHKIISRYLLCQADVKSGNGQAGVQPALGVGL
Briefly: Displacement of [3H]DPCPX from Adenosine A2b receptor expressed in CHO cells. The format is cell-based.

Experiment [2] concerns the target T2, Adenosine receptor A2a (Homo sapiens, UniProt P29274). As to the kind of experiment: Displacement of [3H]-SCH- 58261 from human adenosine A2A receptor expressed in CHO cells; range 2826-3761. The format is cell-based.
Experiment [3] deals with Adenosine receptors; A1 & A3 (Homo sapiens) (UniProt P30542+P0DMS8). As to the kind of experiment: Ratio of binding affinity of human A1 receptor to that of human A3 receptor. The experiment is classed as protein assay. The method, boiled down:
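Ki ratio from displacement in CHO membranes, 6–8 concentrations, n=3-6, filtration counting. A1: 1 nM [3H]DPCPX, 50 μg protein, 120 min at 25 °C, nonspecific with 10 μM CHA. A3: 1 nM [3H]MRE3008-F20, 50 μg protein, Tris/10 mM MgCl2 pH 7.4, 120 min at 4 °C, nonspecific with 1 μM MRE3008-F20.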

The target of experiment [4] is T3, Adenosine receptor A3 (Homo sapiens) (UniProt P0DMS8).
T3 sequence (whole entry): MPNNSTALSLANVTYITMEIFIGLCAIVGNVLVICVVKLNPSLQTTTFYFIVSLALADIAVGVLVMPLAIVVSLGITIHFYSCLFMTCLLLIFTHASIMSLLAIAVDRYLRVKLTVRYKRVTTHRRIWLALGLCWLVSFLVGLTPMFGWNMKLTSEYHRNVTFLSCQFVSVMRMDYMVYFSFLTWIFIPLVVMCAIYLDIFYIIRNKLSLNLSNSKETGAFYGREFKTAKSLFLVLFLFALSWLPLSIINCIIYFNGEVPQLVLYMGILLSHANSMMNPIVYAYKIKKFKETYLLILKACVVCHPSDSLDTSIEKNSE
As to the kind of experiment: Percentage of blockade by 1 uM of the inhibition by 100 nM IB-MECA-inhibited cAMP accumulation in CHO cells expressing human adenosine A3 receptor. The experiment is classed as functional, cell-based. The method, boiled down:
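CHO cells stably expressing human A3 receptor; membranes in 50 mM Tris HCl, 10 mM MgCl2, 1 mM EDTA pH 7.4 with 5 μM GTP, 0.5 mM […] and 2.0 IU/mL adenosine deaminase. Preincubated 10 min at 37 °C, then IB-MECA (100 nM) and/or antagonist with 1 mM ATP and 10 μM forskolin for 10 min. Boiled 2 min. cAMP read by [3H]cAMP competition with adrenal binding protein.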

Experiment [5] concerns the target Adenosine receptors; A2b & A3 (Homo sapiens) (UniProt P29275+P0DMS8). As to the kind of experiment: Ratio of binding affinity of human A2B receptor to that of human A3 receptor. The experiment is classed as protein assay. The method, boiled down:
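Ki ratio, n=3-6, 6–8 concentrations. A2B in HEK-293 membranes (20 μg): 40 nM [3H]DPCPX, 50 mM Tris HCl, 10 mM MgCl2, 1 mM EDTA, 0.1 mM benzamidine pH 7.4, 2 IU/mL adenosine deaminase, 60 min at 25 °C, nonspecific with 100 μM NECA. A3 in CHO membranes (50 μg): 1 nM [3H]MRE3008-F20, 120 min at 4 °C.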

The target of experiment [6] is T4, Adenosine receptor A1 (Homo sapiens, UniProt P30542).
T4 sequence (P30542 whole entry): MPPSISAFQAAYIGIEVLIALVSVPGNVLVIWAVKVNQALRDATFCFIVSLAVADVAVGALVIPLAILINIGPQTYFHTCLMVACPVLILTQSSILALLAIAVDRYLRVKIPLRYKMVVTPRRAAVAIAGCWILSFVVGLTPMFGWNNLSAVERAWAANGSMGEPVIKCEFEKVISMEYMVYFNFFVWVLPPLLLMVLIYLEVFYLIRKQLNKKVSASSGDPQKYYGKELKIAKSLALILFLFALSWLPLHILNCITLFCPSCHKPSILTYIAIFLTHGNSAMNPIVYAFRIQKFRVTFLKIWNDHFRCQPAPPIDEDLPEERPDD
As to the kind of experiment: Tested for inhibitory activity against human adenosine A1 receptor by displacement of [3H]DPCPX expressed in CHO cells; value ranges from 2362-2575. The experiment is classed as cell-based.

Experiment [7] has as its target T5, Adenosine receptor A3 (Homo sapiens, UniProt P0DMS8).
T5 sequence (P0DMS8 whole entry): T3 sequence (whole entry)
As to the kind of experiment: biochemical.

Experiment [8] deals with T5, Adenosine receptor A3. Briefly: Displacement of [3H]MRE3008-F20 from human adenosine A3 receptor expressed in CHO cells; range 378-488. The experiment is classed as cell-based.
The target in experiment [9] is T2, Adenosine receptor A2a. Briefly: biochemical.
Experiment [10] addresses T1, Adenosine receptor A2b. Briefly: Displacement of [3H]DPCPX from Adenosine A2b receptor expressed in HEK-293 cells; range 38-63.
Experiment [11] addresses T5, Adenosine receptor A3. Briefly: Displacement of [3H]MRE3008-F20 from human adenosine A3 receptor expressed in CHO cells; range 285-385. The experiment is classed as cell-based.
For experiment [12], the target named is T2, Adenosine receptor A2a. As to the kind of experiment: Displacement of [3H]-SCH- 58261 from human adenosine A2A receptor expressed in CHO cells; range 1.70-2.10. The experiment is classed as cell-based. The method, boiled down:
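Membranes from CHO cells stably expressing human A2A receptor, grown in DMEM/F12 without nucleosides, resuspended in 50 mM Tris HCl, 10 mM MgCl2, pH 7.4; 50 μg protein/assay. Competition with [3H]SCH 58261 at 6–8 or more compound concentrations, 60 min at 25 °C; nonspecific binding with 50 μM NECA. Filtration on GF/B filters, scintillation counting; n=3-6.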

In experiment [13] the target is T1, Adenosine receptor A2b. As to the kind of experiment: Displacement of [3H]DPCPX from Adenosine A2b receptor expressed in […]; range 56-75. The experiment is classed as cell-based.
The target in experiment [14] is T3, Adenosine receptor A3 (Homo sapiens). The settings on record: CHO, 1 uM.
Experiment [15] addresses T5, Adenosine receptor A3. As to the kind of experiment: Inhibition of cAMP accumulation in CHO cells expressing human adenosine A3 receptor; range 4.0-7.5. The format is functional, cell-based.
The target of experiment [16] is T1, Adenosine receptor A2b. As to the kind of experiment: Displacement of [3H]-DPCPX from Adenosine A2b receptor expressed in CHO cells; range 50-63. The format is cell-based. Particulars: in the assay text read “HEK-293 cells” for “CHO cells”. The method, boiled down:
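Human recombinant A2B receptor was expressed in HEK-293 cell membranes (20 μg protein). Incubated with 40 nM [3H]DPCPX in 50 mM Tris HCl, 10 mM MgCl2, 1 mM EDTA, 0.1 mM benzamidine, pH 7.4, with 2 IU/mL adenosine deaminase, at least 6–8 test concentrations, 60 min, 25 °C. Nonspecific binding was taken with 100 μM NECA; n=3-6.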

Experiment [17] concerns the target T5, Adenosine receptor A3. Briefly: Displacement of [3H]MRE3008-F20 from human adenosine A3 receptor expressed in CHO cells; range 0.85-0.98. The experiment is classed as cell-based.
The target in experiment [18] is T4, Adenosine receptor A1. As to the kind of experiment: Displacement of [3H]DPCPX from human adenosine A1 receptor expressed in CHO cells; range 267-453. The format is cell-based.
The target in experiment [19] is T2, Adenosine receptor A2a. As to the kind of experiment: Displacement of [3H]-SCH- 58261 from human adenosine A2A receptor expressed in CHO cells; range 730-1100. The experiment is classed as cell-based.
The target of experiment [20] is T1, Adenosine receptor A2b. Briefly: Displacement of [3H]DPCPX from Adenosine A2b receptor expressed in HEK-293 cells; range 3828-4817.
Experiment [21] concerns the target T5, Adenosine receptor A3. As to the kind of experiment: Displacement of [3H]MRE3008-F20 from human adenosine A3 receptor expressed in CHO cells; range 3228-3614. The experiment is classed as cell-based.

The source of these data is ChEMBL document CHEMBL1133118 (J Med Chem, 2000).

T2 sequence (P29274 whole entry): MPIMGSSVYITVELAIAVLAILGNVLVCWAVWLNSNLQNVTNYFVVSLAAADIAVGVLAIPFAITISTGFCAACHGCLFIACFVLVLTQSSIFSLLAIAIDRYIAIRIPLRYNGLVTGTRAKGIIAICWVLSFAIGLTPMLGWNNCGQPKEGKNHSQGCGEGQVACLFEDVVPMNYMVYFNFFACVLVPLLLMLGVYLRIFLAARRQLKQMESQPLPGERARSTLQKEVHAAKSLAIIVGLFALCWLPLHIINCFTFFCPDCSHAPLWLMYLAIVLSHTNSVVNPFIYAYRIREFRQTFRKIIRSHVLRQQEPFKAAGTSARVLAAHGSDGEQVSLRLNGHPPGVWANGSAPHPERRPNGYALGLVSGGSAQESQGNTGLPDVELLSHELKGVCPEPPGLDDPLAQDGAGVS

Consider `COc1ccc(NC(=O)Nc2nc3nn(CCc4cccc5ccccc45)cc3c3nc(-c4ccco4)nn23)cc1`, for which the Ki in experiment [1] was > 10000 nM; in experiment [2], 3260 nM; in experiment [6], 2470 nM; in experiment [7] it was 16 nM. Moreover, the Ratio in [3] is 154; in [5], > 625. In [4], this compound returned an inhibition of 52%.
Turning to `Nc1nc2nn(CCCc3ccccc3)cc2c2nc(-c3ccco3)nn12`, the inhibition constant (Ki) in experiment [8] stood at 430 nM; in [9], 0.16 nM; in [10], 49 nM. Also, the values for the Ratio in experiment [3] and in [5] were 0.007 and 0.011, respectively. The same compound returned an inhibition in experiment [4] of 18%.
Take `CCn1cc2c(nc(N)n3nc(-c4ccco4)nc23)n1`: the Ki in experiment [11] came to 331 nM; in [12], 1.95 nM; in experiment [13] it was 65 nM. The figures for the Ratio in experiment [3] and in [5] were 0.015 and 0.19, respectively. For the same compound, in experiment [4], the inhibition worked out at 25%.
In the case of `CCCn1cc2c(nc(NC(=O)Nc3cccc(Cl)c3)n3nc(-c4ccco4)nc23)n1`, the inhibition in [14] was 80%. Besides, the Ratio in experiment [3] was 33; in experiment [5], 62.6. In [15], this compound returned an IC50 of 5.5 nM. Besides, the Ki in [16] amounted to 57 nM; in [17] it was 0.9 nM.
With `Nc1nc2nn(CCc3cccc4ccccc34)cc2c2nc(-c3ccco3)nn12`, the Ki in experiment [18] was 348 nM; in experiment [19], 896 nM; in [20], 4290 nM; in experiment [21], 3420 nM. In addition, the results for the Ratio in experiment [3] and in experiment [5] were 0.1 and 1.26, respectively. This compound also displayed an inhibition in [4] of 4%.
